Experimental data from ChEMBL document CHEMBL4622914, “Development of a bioavailable boron-containing PI-103 Bioisostere, PI-103BE” (Bioorg Med Chem Lett, 2020).

Assays:
A549 = assay: Antiproliferative activity against human A549 cells assessed as reduction in cell viability incubated for 4 days by coulter counter method; assay type: functional, cell-based; conditions: A549, 96 h
Procedure, shortened: (§1)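 Cancer cells were seeded at 50,000 per well in DMEM with 5% FBS. They were exposed to six compound doses for 4 days, with DMSO as vehicle control and a reference inhibitor as positive control. Cells were counted by Coulter counter. Survival ratio is treated cell number over vehicle cell number. IC50 was taken from dose–response curves. Triplicate experiments.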

MDA-MB-231 = assay: Antiproliferative activity against human MDA-MB-231 cells assessed as reduction in cell viability incubated for 4 days by coulter counter method; assay type: functional, cell-based; conditions: MDA-MB-231, 96 h; procedure, shortened: as §1
HeLa = assay: Antiproliferative activity against human HeLa cells assessed as reduction in cell viability incubated for 4 days by coulter counter method; assay type: functional, cell-based; conditions: 96 h; procedure, shortened: as §1
CWR22R = assay: Antiproliferative activity against human 22Rv1 cells assessed as reduction in cell viability incubated for 4 days by coulter counter method; assay type: functional, cell-based; conditions: 22Rv1, 96 h; procedure, shortened: as §1
PC-3 = assay: Antiproliferative activity against human PC3 cells assessed as reduction in cell viability incubated for 4 days by coulter counter method; assay type: functional, cell-based; conditions: PC-3, 96 h
Procedure, shortened: (§2)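 Cells seeded at 50,000 per well in DMEM with 5% FBS, exposed to six concentrations of compound for 4 days; DMSO as vehicle control. Cell numbers counted on a Coulter counter; survival ratio = treated/vehicle cell count. IC50 taken from dose-response curves. Triplicate experiments, mean ± SD.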

SK-OV-3 = assay: Antiproliferative activity against human SKOV3 cells assessed as reduction in cell viability incubated for 4 days by coulter counter method; assay type: functional, cell-based; conditions: SK-OV-3, 96 h; procedure, shortened: as §2
[1] = Stability of compound in cell culture medium assessed as compound hydrolysis measured after 0.5 hrs; assay type: physicochemical
[2] = Stability of compound in cell culture medium assessed as compound hydrolysis measured after 1 hr; assay type: physicochemical
[3] = Stability of compound in cell culture medium assessed as compound hydrolysis measured after 3 hrs; assay type: physicochemical
[4] = Stability of compound in cell culture medium assessed as compound hydrolysis measured after 8 hrs; assay type: physicochemical
[5] = Stability of compound in cell culture medium assessed as compound hydrolysis measured after 24 hrs; assay type: physicochemical
[6] = Drug concentration in ovariectomized nu/nu mouse plasma assessed 3-(4-morpholinopyrido [3',2':4,5] furo [3,2-d] pyrimidin-2-yl)phenol at 10 mg/kg, ip measured after 0.5 hrs by UHPLC-MS analysis; assay type: ADME, organism-based; conditions: in vivo
[7] = Drug concentration in ovariectomized nu/nu mouse plasma assessed 3-(4-morpholinopyrido [3',2':4,5] furo [3,2-d] pyrimidin-2-yl)phenol at 10 mg/kg, ip measured after 1 hr by UHPLC-MS analysis; assay type: ADME, organism-based; conditions: in vivo
[8] = Drug concentration in ovariectomized nu/nu mouse plasma assessed 3-(4-morpholinopyrido [3',2':4,5] furo [3,2-d] pyrimidin-2-yl)phenol at 10 mg/kg, ip measured after 3 hrs by UHPLC-MS analysis; assay type: ADME, organism-based; conditions: in vivo
[9] = Drug concentration in ovariectomized nu/nu mouse plasma assessed 3-(4-morpholinopyrido [3',2':4,5] furo [3,2-d] pyrimidin-2-yl)phenol at 10 mg/kg, ip measured after 8 hrs by UHPLC-MS analysis; assay type: ADME, organism-based; conditions: in vivo
[10] = Drug concentration in ovariectomized nu/nu mouse plasma assessed 3-(4-morpholinopyrido [3',2':4,5] furo [3,2-d] pyrimidin-2-yl)phenol at 10 mg/kg, ip measured after 24 hrs by UHPLC-MS analysis; assay type: ADME, organism-based; conditions: in vivo
[11] = Cmax in ovariectomized nu/nu mouse assessed 3-(4-morpholinopyrido [3',2':4,5] furo [3,2-d] pyrimidin-2-yl)phenol at 10 mg/kg, ip measured upto 24 hrs by UHPLC-MS analysis; assay type: ADME, organism-based; parameters: dose 10 mg/kg, route intraperitoneal; conditions: in vivo
[12] = Tmax in ovariectomized nu/nu mouse assessed 3-(4-morpholinopyrido [3',2':4,5] furo [3,2-d] pyrimidin-2-yl)phenol at 10 mg/kg, ip measured upto 24 hrs by UHPLC-MS analysis; assay type: ADME, organism-based; conditions: in vivo
[13] = Half life in ovariectomized nu/nu mouse assessed 3-(4-morpholinopyrido [3',2':4,5] furo [3,2-d] pyrimidin-2-yl)phenol at 10 mg/kg, ip measured upto 24 hrs by UHPLC-MS analysis; assay type: ADME, organism-based; conditions: in vivo
[14] = AUC in ovariectomized nu/nu mouse assessed 3-(4-morpholinopyrido [3',2':4,5] furo [3,2-d] pyrimidin-2-yl)phenol at 10 mg/kg, ip measured upto 24 hrs by UHPLC-MS analysis; assay type: ADME, organism-based; parameters: time < 24 hr, dose 10 mg/kg, route intraperitoneal; conditions: in vivo
[15] = Drug concentration in ovariectomized nu/nu mouse plasma assessed 3-(4-morpholinopyrido [3',2':4,5] furo [3,2-d] pyrimidin-2-yl)phenol at 10 mg/kg, po measured after 1 hr by UHPLC-MS analysis; assay type: ADME, organism-based; conditions: in vivo
Procedure, shortened: (§3)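 Female ovariectomized Nu/Nu mice, 4–6 weeks old, n = 5 per group. Single 10 mg/kg oral gavage in 5% DMSO/40% PEG 400/55% saline. Orbital-sinus blood was taken at 0.5, 1, 3, 8 and 24 h, one sampling per group, into EDTA. Plasma was spun at 4 °C and stored at −80 °C. The prodrug's boronic acid metabolite and phenol were quantified by C18 UHPLC–TSQ MS/MS with an acetonitrile/water 0.05% formic acid gradient.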

[16] = Drug concentration in ovariectomized nu/nu mouse plasma assessed 3-(4-morpholinopyrido [3',2':4,5] furo [3,2-d] pyrimidin-2-yl)phenol at 10 mg/kg, po measured after 3 hrs by UHPLC-MS analysis; assay type: ADME, organism-based; conditions: in vivo; procedure, shortened: as §3

With `CC1(C)OB(c2cccc(-c3nc(N4CCOCC4)c4oc5ncccc5c4n3)c2)OC1(C)C` the IC50 (A549) was 570 nM, the IC50 (MDA-MB-231) was 440 nM and the IC50 (HeLa) was 3.82 µM. For the same compound, the IC50 (CWR22R) was 660 nM, the IC50 (PC-3) was 720 nM and the IC50 (SK-OV-3) was 1330 nM. For the same compound, the Drug degradation [1] was 0.04 µM, the Drug degradation [2] was 0.01 µM and the Drug degradation [3] was 0 µM. The Drug degradation [4] was 0 µM, the Drug degradation [5] was 0 µM and the Cp [6] was 14.9 ng/mL. For the same compound, the Cp [7] was 5.4 ng/mL, the Cp [8] was 1.3 ng/mL and the Cp [9] was 1 ng/mL. It also gave a Cp [10] of 0.4 ng/mL, a Cmax [11] of 14.9 ng/mL and a Tmax [12] of 30 min. For the same compound, the t1/2 [13] was 12.4 h, the AUC [14] was 32.3 ng·h/mL and the Cp [15] was 8.2 ng/mL. For the same compound, the Cp [16] was 6.5 ng/mL.
